Measurements reported in PubChem BioAssay AID1019 (Sanford-Burnham Center for Chemical Genomics, 2008).
The campaign covered roughly 190,000 compounds. Fewer than 10 were called active.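 Rule for the calls: active = over 50% inhibition of intestinal alkaline phosphatase at 20 µM in the single-dose screen; inactive = the rest.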 Only a sample is shown.

test system: alkaline phosphatase, intestinal [Bos taurus]; assay: IAP enzyme activity blockers – biochemical, bovine IAP, CDP-star luminescence, selectivity assay for TNAP inhibitor project, primary screen (AID 1019); conditions: purified bovine IAP, 30 min, at 20 µM, stronger effect = higher value
Procedure, shortened: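 test system = bovine IAP enzyme | medium = DEA buffer 100 mM, pH 9.8, with MgCl2 1.0 mM, ZnCl2 0.02 mM | detection = luminescence | dosing = single compound dose of 20 µM, 2% DMSO final | incubation = 30 min reaction at room temperature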

inhibition, inactive:
CCCCN(CC)C(=S)Nc1ccc2nc3n(c(=O)c2c1)CCCCC3 -16.6%
O=C(CCc1ccccc1)NCCc1cccs1 1.2%
O=C(NN1C(=O)C2C3C=CC(O3)C2C1=O)c1ccccc1 (stereo not drawn) -0.3%
CN(C(=O)CSc1nnc(-c2c[nH]c3ccccc23)o1)C1CCS(=O)(=O)C1 (stereo not drawn) -2.2%
CCc1cccc2c(=O)c(C(=O)NCCCOC)c[nH]c12 -5.7%
COc1ccc(CCNC(=O)COC(=O)Cc2cc(OC)c(OC)c(OC)c2)cc1 -4.1%
O=c1cc(CN2CCN(S(=O)(=O)/C=C/c3ccccc3)CC2)c2ccc(O)cc2o1 1.7%
Cc1cccc(N2CCN(C(=O)/C=C/c3ccco3)CC2)c1C 6.3%
CCCCn1nc(C(=O)OCC(=O)Nc2sccc2C(N)=O)c2ccccc2c1=O -0.9%
COc1ccnc(Oc2ccccc2)n1 -11%
O=C1CCCC(O)=C1N=Nc1ccc2ncsc2c1 6.3%
O=C(C1=C[C@H](c2ccc(C(F)(F)F)cc2)C[C@H](OCc2ccc(CO)cc2)O1)N1CCN(Cc2ccccc2)CC1 -12.1%
COC(=O)c1sc(N)c(C(=O)OC)c1COC(=O)CNS(=O)(=O)c1ccc(C)cc1 11.4%
CN(c1ccccc1)S(=O)(=O)c1cc(C(=O)OCC(=O)N2CCN(C(=O)c3ccco3)CC2)ccc1Cl -7.4%
C=CCNC(=S)N1CCN(CCN=Cc2c(C)[nH]n(-c3ccc([N+](=O)[O-])cc3)c2=O)CC1 -6.4%
CCC(C)N(C)C1CCN(C(=S)Nc2ccc(OC)cc2)CC1 (stereo not drawn) -6.9%
CCC(C)NC(=O)Cn1nc(C(F)(F)F)c2c1CCC2 (stereo not drawn) -10.6%
CCOc1ccc(-c2n[nH]c(C)c2-c2ccccn2)c(O)c1 -27.5%
O=C(c1cc(Cl)cc(Cl)c1)N1CCC(=O)N(C(COCc2ccccc2)Cc2ccccc2)CC1 (stereo not drawn) -2.4%
COc1ccc(Cn2c(=O)cc(C)[nH]c2=S)cc1 9.8%
Cc1ccc(Cl)cc1NC(=O)COC(=O)CC(C)(C)C -16%
CCc1ccc(N2CC(O)=C(c3nc4ccccc4c(=O)[nH]3)C2=N)cc1 -19.9%
CC(C)c1cc(NCc2ccccn2)n2c(nc3ccccc32)c1C#N -20.8%
CC(C)[C@@H]1NC(=O)c2cc([N+](=O)[O-])cc(I)c2NCCC[C@@H](C(=O)NC(CC(=O)O)C(N)=O)NC(=O)[C@H](CO)NC1=O (stereo partly drawn) 6.3%
Cc1ccc(-c2ccc(/C=N/NC(=O)CN3CCOCC3)o2)cc1[N+](=O)[O-] -0.9%
C/C(=N\NC(=O)C(N)=O)c1ccc2c(c1)OCCO2 -4.3%
Cc1ccc(NC(=O)c2cccnc2C(=O)Nc2ccc(C)cc2)cc1 -4.3%
Cc1ccc(CN2CCN(Cc3cccc(C)n3)CC2CCO)cc1 (stereo not drawn) -23.9%
CCN(CC)c1ccc(C(=O)c2cnc(/N=C/N(C)C)s2)cc1 11.8%
CC(C)CNC(=O)C(=O)Nc1ccc(N(C)C)cc1 -7.9%
O=C(CSc1nnc(-c2ccc([N+](=O)[O-])cc2)o1)Nc1ccccn1 -24.6%
CCO[C@@H]1OC(C(N)=O)=C[C@H](c2ccc(Br)cc2)[C@H]1CCCO -2%
Cn1cccc1C(C#N)c1ccccc1C#N (stereo not drawn) -10.8%
Cc1ccc(NC(=S)N(Cc2ccco2)C(C)c2cccs2)cc1 (stereo not drawn) 34.5%
NC1=C([N+](=O)[O-])C(c2ccccc2)C2=C(CCCC2=O)O1 (stereo not drawn) 3.7%
COc1ccccc1Oc1ccc(N/C=C2/CCCC2=O)cc1 20.1%
CC(=O)Nc1nc(N(C)C)nc(N(C)C)n1 4.4%
CC(=O)c1ccc(N=C2SCCCN2C(=O)C2CCCCC2)cc1 24.2%
COc1ccccc1N1CCN(CC(=O)NCCc2ccc(S(N)(=O)=O)cc2)CC1 -0.9%
Oc1ccc(/C=N/Nc2ccc(C(F)(F)F)cn2)cc1O -26.9%
COc1ccc(OC)c(C2C3=C(N=c4s/c(=C\c5cccc(O)c5)c(=O)n42)c2ccccc2CC3)c1 (stereo not drawn) 0.5%
COc1ccc(NC(=O)C(C)SCc2ccccc2)cc1 (stereo not drawn) -24.1%
CN(c1ccccc1)S(=O)(=O)c1ccc(Cl)c(C(=O)OCC(=O)N2CCOCC2)c1 0.4%
CC(NCc1nc2ccccc2n1C)C12CC3CC(CC(C3)C1)C2 (stereo not drawn) 1%
CCN(CC)S(=O)(=O)c1cc([N+](=O)[O-])ccc1N=Nc1c(O)n(C)c2ccccc12 -5.1%
Cc1cccc(CN2CCN(Cc3cnn(-c4ccccc4F)c3)CC2CCO)n1 (stereo not drawn) -15.4%
O=[N+]([O-])c1ccccc1N/N=C1\CCc2ccccc21 14.9%
CCc1ccc(C(=O)OCC(=O)Nc2cccc(S(=O)(=O)NC3=NCCCCC3)c2)cc1 7.2%
O=C(COC(=O)c1cc(-c2cccs2)nn1-c1ccccc1)Nc1cc([N+](=O)[O-])ccc1Cl -4.8%
Cc1ccc(C2=NN(C(=O)COc3ncnc4ccccc34)C(c3ccco3)C2)cc1 (stereo not drawn) -8.2%
COC(=O)c1cc(NC(=O)c2cccnc2)ccc1N1CCOCC1 0.2%
COc1ccc(S(=O)(=O)NC(C)C)cc1C(=O)NC1CCCCC1 7.7%
COc1ccccc1NC(=O)C[n+]1ccccc1 5.8%
Cc1cc(/C=C2/SC(=O)N(CC(=O)N3CCCC3)C2=O)ccc1N1CCOCC1 2.3%
COc1ccc(CCNC(=O)Cn2c(=O)n(CC3CCCO3)c(=O)c3ccccc32)cc1OC (stereo not drawn) -3.9%
N#C/C(=C\C1=C(N2CCOCC2)C(=C\c2ccccc2)/CC1)C(=O)Nc1ccccc1F 5.9%
CC1CN/C(=C\C(=O)c2ccc(Br)cc2)C(=O)N1 (stereo not drawn) 12.9%
COc1ccc(/C=C(\C#N)C(=O)ONC2=NCCCCC2)cc1 -2%
